Source: ChEMBL document CHEMBL4004806, “Cyclocurcumin, an Antivasoconstrictive Constituent of Curcuma longa (Turmeric)” (J Nat Prod, 2017)

How the values were obtained:
[1] = target: T1, Voltage-gated L-type calcium channel (Rattus norvegicus, UniProt P22002+Q02485+P27732); test: Inhibition of L-type calcium channel in Sprague-Dawley rat aortic rings assessed as reduction in phenylephrine-induced vasoconstriction preincubated with aortic rings followed by phenylephrine addition
Procedure, shortened: (§1)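 Rat aortic rings in organ baths of Krebs-Ringer (pH 7.4, 95% O2/5% CO2, 37 °C) pretreated with compound. Contraction was then started by cumulative phenylephrine, serotonin or 60 mM K+. Isometric tension recorded by force transducer and expressed as percent of a prior 90 mM K+ contraction. Mean ± SEM, ≥3 independent experiments, ANOVA/Duncan or t test.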

[2] = target: T1, Voltage-gated L-type calcium channel; test: Inhibition of L-type calcium channel in Sprague-Dawley rat aortic rings assessed as reduction in phenylephrine-induced vasoconstriction at 25 uM preincubated with aortic rings followed by phenylephrine addition; procedure, shortened: as §1
[3] = target: T1, Voltage-gated L-type calcium channel; test: Inhibition of L-type calcium channel in Sprague-Dawley rat aortic rings assessed as reduction in Bay K8644-induced vasoconstriction preincubated with aortic rings followed by Bay K8644 addition
Procedure, shortened: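 Aortic rings in organ baths (37 °C, 95% O2/5% CO2) pretreated with compound. Contraction was elicited by Bay K8644 (10−6 M) in 15 mM K+ buffer, pH 7.4, containing 0.026 mM EDTA. Tension expressed as percent of a prior 90 mM K+ response. Mean ± SEM, ≥3 independent experiments.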

[4] = target: T1, Voltage-gated L-type calcium channel; test: Inhibition of L-type calcium channel in endothelium-denuded Sprague-Dawley rat aortic rings assessed as reduction in 5-HT-induced vasoconstriction at 5 to 25 uM preincubated with aortic rings followed by 5-HT addition; procedure, shortened: as §1
[5] = target: T1, Voltage-gated L-type calcium channel; test: Inhibition of L-type calcium channel in Sprague-Dawley rat primary VSMC assessed as reduction in 5-HT-induced calcium influx preincubated for 30 mins followed by 5-HT addition by Fura-2-AM dye based confocal microscopic method
Procedure, shortened: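 Enzymatically isolated rat aortic VSMCs on coverslips pretreated with compound for 30 min. Cells loaded 60 min with 1 μM fura-2/AM in PSS (pH 7.4) with 1% BSA, then superfused with PSS at 2 mL/min at 33 °C. Serotonin-evoked calcium rise imaged by 40× oil-objective fluorescence microscopy. Mean ± SEM, ≥3 experiments.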

[6] = target: T1, Voltage-gated L-type calcium channel; test: Inhibition of L-type calcium channel in Sprague-Dawley rat primary VSMC assessed as reduction in 5-HT-induced MLC phosphorylation preincubated for 30 mins followed by 5-HT addition measured after 10 mins by Western blot method
Procedure, shortened: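 Primary VSMCs were released from rat aorta with collagenase and elastase. Cells pretreated with compound for 30 min, then stimulated with 10−5 M serotonin for 10 min. Lysed in RIPA with protease/phosphatase inhibitors, and pMLC and total MLC detected by SDS-PAGE Western blot with chemiluminescent imaging. Mean ± SEM, ≥3 experiments.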

[7] = target: T1, Voltage-gated L-type calcium channel; test: Inhibition of L-type calcium channel in Sprague-Dawley rat aortic rings assessed as reduction in 5-HT-induced vasoconstriction at 5 to 25 uM preincubated with aortic rings followed by 5-HT addition; procedure, shortened: as §1
Aorta [8] = test: Cytotoxicity against Sprague-Dawley rat aortic rings assessed as non-specific tissue damage at 5 to 25 uM after 30 mins by LDH release assay; type: tissue-based; conditions: 0.5 h
Procedure, shortened: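 Aortic rings exposed to compound for 30 min, then medium aliquots collected. Aliquot incubated in Tris-EDTA-NADH buffer (0.17 mM β-NADH, pH 7.4) for 10 min at 37 °C. Prewarmed 14 mM pyruvate added, and the fall in A340 was followed for 1 min as LDH activity. Mean ± SEM, ≥3 independent experiments.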

[9] = target: T1, Voltage-gated L-type calcium channel; test: Inhibition of 60 mM K+ activated L-type calcium channel-mediated vasoconstriction in Sprague-Dawley rat aortic rings preincubated followed by 60 mM K+ addition; procedure, shortened: as §1
[10] = target: T1, Voltage-gated L-type calcium channel; test: Reversible inhibition of 5-HT activated L-type calcium channel-mediated vasoconstriction in Sprague-Dawley rat aortic rings at 25 uM preincubated with aortic rings followed by 5-HT addition and subsequent compound wash out measured after 4 hrs
Procedure, shortened: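 Organ-bath aortic rings (Krebs-Ringer, 37 °C) treated with compound, and a 5-HT contraction recorded. Buffer was washed out and the 5-HT contraction measured again 4 h later. Tension expressed relative to a 90 mM K+ response. Mean ± SEM, ≥3 independent experiments.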

Aorta [11] = test: Cytotoxicity against Sprague-Dawley rat aortic rings assessed as non-specific tissue damage after 24 hrs by TUNEL assay; type: tissue-based
Procedure, shortened: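 Aortic rings kept in MEM with 100 U/mL penicillin and 100 μg/mL streptomycin, exposed to compound or vehicle for 24 h at 37 °C in 95% air/5% CO2. Sections quenched with 0.3% H2O2, digested with 20 μg/mL Proteinase K, TdT-labelled with digoxigenin-dUTP for 1 h at 37 °C. Detection by HRP anti-digoxigenin (30 min, room temperature) and DAB, hematoxylin counterstain. Mean ± SEM, ≥3 independent experiments.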

[12] = target: T1, Voltage-gated L-type calcium channel; test: Irreversible inhibition of 5-HT activated L-type calcium channel-mediated vasoconstriction in Sprague-Dawley rat aortic rings at 15 uM preincubated with aortic rings followed by 5-HT addition and subsequent compound wash out measured after 4 hrs
Procedure, shortened: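 Rat aortic rings in organ baths of Krebs-Ringer solution (pH 7.4, 37 °C, gassed with 95% O2/5% CO2). Rings were pretreated with compound, then contracted with 5-HT (reading I). Buffer was washed out, and 5-HT contraction was re-measured 4 h later (reading II). Isometric tension was recorded and expressed as percent of the 90 mM K+ contraction. Mean ± SEM, ≥3 independent experiments.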

COc1cc(/C=C/C(=O)CC(=O)/C=C/c2ccc(O)c(OC)c2)ccc1O [CURCUMIN]
IC50 [1]: > 100 µM

COc1cc(/C=C/C(=O)CC(=O)/C=C/c2ccc(O)cc2)ccc1O
inhibition (INH) [2]: Active

COc1cc(/C=C/C2=CC(=O)CC(c3ccc(O)c(OC)c3)O2)ccc1O (configuration not stated)
IC50 [3]: 13.5 µM
inhibition (INH) [4]: Active
inhibition (INH) [5]: Dose-dependent effect
IC50 [1]: 14.9 µM
pA2 [1]: 5.2
inhibition (INH) ([1]; rat): Dose-dependent effect
inhibition (INH) [6]: Active
inhibition (INH) [7]: Active
Activity (Aorta [8]): Non-Toxic
IC50 [9]: 18.5 µM
inhibition (INH) ([9]; rat): Dose-dependent effect
inhibition (INH) [10]: Active
Activity (Aorta [11]): Non-Toxic
inhibition (INH) [2]: Active

C[As](O)O
inhibition (INH) [12]: Active
